Laboratory results: ChEMBL document CHEMBL4024801, “Synthesis and Structure-Activity Relationship (SAR) Studies of Novel Pyrazolopyridine Derivatives as Inhibitors of Enterovirus Replication” (J Med Chem, 2018)

How the values were obtained:
Enterovirus A71 = test: Antiviral activity against Enterovirus A71 infected in monkey LLC-MK2 cells assessed as protection against virus-induced cytopathic effect after 3 to 4 days by crystal violet staining-based spectrophotometric method; assay type: functional, cell-based; settings: Enterovirus A
Outline: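 EV-A71 was tested in LLC-MK2 cells grown in DMEM with 10% FBS, penicillin, streptomycin and glutamine, at a low MOI preset to give full CPE in 3–4 days. Compound was dissolved in DMSO and diluted 2-fold, in triplicate. Cells were fixed with formaldehyde when control CPE was maximal, then stained with crystal violet and read at OD590. EC50 came from a 7-point four-parameter or sigmoidal fit.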

Poliovirus 3 = test: Antiviral activity against Poliovirus 3 infected in human HeLa-RW cells assessed as protection against virus-induced cytopathic effect after 3 to 4 days by crystal violet staining-based spectrophotometric method; assay type: functional, cell-based; settings: Enterovirus C
Outline: (§1)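 HeLa-RW cells grown in DMEM with penicillin, streptomycin, glutamine and 10% FBS. They were infected at a low MOI pre-set to give full CPE in 3-4 days. Compound in DMSO was added as serial 2-fold dilutions (7 points), each in triplicate. When control CPE was maximal, cells were fixed with 4% formaldehyde, stained with 0.25% crystal violet and read at OD590. EC50 came from a four-parameter or sigmoidal fit.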

Coxsackievirus B3 = test: Antiviral activity against Coxsackievirus B3 infected in human HeLa-RW cells assessed as protection against virus-induced cytopathic effect after 3 to 4 days by crystal violet staining-based spectrophotometric method; assay type: functional, cell-based; settings: Enterovirus B; outline: as §1
Poliovirus 1 = test: Antiviral activity against Poliovirus 1 infected in human HeLa-RW cells assessed as protection against virus-induced cytopathic effect after 3 to 4 days by crystal violet staining-based spectrophotometric method; assay type: functional, cell-based; settings: Enterovirus C; outline: as §1
[1] = Cytotoxicity against human HeLa-RW cells after 3 to 4 days by crystal violet staining-based spectrophotometric method; assay type: cell-based; settings: hela-rw
Outline: (§2)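 Uninfected cells (HeLa-RW or LLC-MK2, in DMEM with penicillin, streptomycin, glutamine and 10% FBS) were exposed to serial 2-fold compound dilutions for the same period as the CPE assay. They were then fixed with formaldehyde, stained with crystal violet and read by OD590 spectrophotometry to derive CC50. Values are means ± s.d. of 3 experiments, or the average of triplicates in one.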

[2] = Selectivity index, ratio of CC50 for monkey LLC-MK2 cells to EC50 for Enterovirus A71; assay type: toxicity; settings: read-out: Ratio CC50/EC50
Outline: (§3)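 LLC-MK2 cells in DMEM with 10% FBS were used for both arms. For EC50, cells were infected with EV-A71 at a low MOI giving full CPE in 3–4 days and exposed to 2-fold compound dilutions, in triplicate. For CC50, uninfected cells got 2-fold dilutions for the same period. Both arms were formaldehyde-fixed, crystal violet-stained and read at OD590.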

LLC-MK2 = test: Cytotoxicity against monkey LLC-MK2 cells after 3 to 4 days by crystal violet staining-based spectrophotometric method; assay type: cell-based, Macaca mulatta; settings: rhesus monkey; outline: as §2
[3] = Selectivity index, ratio of CC50 for human HeLa-RW cells to EC50 for Coxsackievirus B3; assay type: toxicity; settings: read-out: Ratio CC50/EC50
Outline: as §3, with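 “HeLa-RW” for “LLC-MK2”, “CVB3-H3” for “EV-A71”, “triplicate, with a 7-point fit.” for “triplicate.”, “fixed,” for “formaldehyde-fixed,”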

Row | SMILES | EC50 (Enterovirus A71) [µM] | EC50 (Poliovirus 3) [µM] | EC50 (Coxsackievirus B3) [µM] | EC50 (Poliovirus 1) [µM] | CC50 [1] [µM] | selectivity ratio [2] | CC50 (LLC-MK2) [µM] | selectivity ratio [3]
1 | CC(C)n1ncc2c(C(=O)Nc3cc(F)cc(F)c3)cc(-c3cccs3)nc21 | > 10 | > 10 | > 10 | > 10 |  |  |  | 
2 | CC(C)n1ncc2c(C(=O)Nc3ccc(F)cc3)cc(C3CC3)nc21 | 3.2 | > 25 | 3.3 | > 25 | 10 | 3.9 | 12.5 | 3
3 | CC(C)n1ncc2c(C(=O)N(C)c3ccccn3)cc(-c3cccs3)nc21 | > 10 | > 10 | > 25 | > 10 |  |  |  | 
4 | CC(C)n1ncc2c(NC(=O)c3cc(-c4cccs4)nc4c3cnn4C(C)C)cc(-c3cccs3)nc21 | > 10 | > 10 | > 10 | > 10 |  |  |  | 
5 | CC(C)n1ncc2c(C(=O)Nc3ccccc3F)cc(-c3nccs3)nc21 | > 10 | > 10 | > 10 | > 10 |  |  |  | 
6 | CC(C)n1ncc2c(C(=O)Nc3c(F)cccc3F)cc(-c3cccs3)nc21 | 3.4 | > 25 | 3.2 | > 25 | > 200 | > 58.8 | > 200 | > 62.5
7 | CC(C)n1ncc2c(C(=O)Nc3ccc(F)cc3)cc(-c3ccco3)nc21 | 2.6 | > 25 | 2.4 | > 25 | > 200 | > 76.9 | > 200 | > 83
8 | CC(C)n1ncc2c(C(=O)Nc3cccc(F)c3F)cc(-c3cccs3)nc21 | 3 | > 25 | 2.7 | > 25 | > 200 | 25 | 75 | > 74.1
9 | CC(C)n1ncc2c(S(=O)(=O)Nc3ccc(F)cc3)cc(-c3cccs3)nc21 | > 10 | > 10 | > 10 | > 10 |  |  |  | 
10 | CC(C)n1ncc2c(C(=O)Nc3ccccn3)cc(-c3ccccc3)nc21 | 0.7 | > 25 | 1.6 | > 25 | 18.8 | 17.9 | 12.5 | 11.8
11 | CC(C)n1ncc2c(C(=S)Nc3ccc(F)cc3)cc(-c3cccs3)nc21 | > 10 | > 10 | > 10 | > 10 |  |  |  | 
12 | CC(C)n1cnc2c(C(=O)Nc3ccc(F)cc3)cc(-c3cccs3)nc21 | > 10 | > 10 | > 10 | > 10 |  |  |  | 
13 | CC(C)n1ncc2c(C(=O)Nc3ccc(F)cc3)nc(-c3cccs3)nc21 | > 10 | > 10 | > 10 | > 10 |  |  |  | 
14 | CC(C)n1ncc2c(NS(=O)(=O)c3ccc(F)cc3)cc(-c3cccs3)nc21 | > 10 | > 10 | > 10 | > 10 |  |  |  | 
15 | CC(C)n1ncc2c(C(=O)Nc3ccc(S(N)(=O)=O)cc3)cc(-c3cccs3)nc21 | > 10 | > 10 | > 10 | > 10 |  |  |  | 
16 | CC(C)n1ncc2c(C(=O)Nc3ccccc3F)cc(-c3ccncc3)nc21 | > 10 | > 25 | 5.1 | > 25 | 37.5 |  | 45 | 7.4
17 | CC(C)n1ncc2c(C(=O)Nc3ccccc3C(F)(F)F)cc(-c3cccs3)nc21 | > 10 | > 10 | > 10 | > 10 |  |  |  | 
18 | CC(C)n1ccc2c(C(=O)Nc3ccncc3)cc(-c3cccs3)nc21 | > 10 | > 10 | > 10 | > 10 |  |  |  | 
19 | CC(C)n1ncc2c(C(=O)Nc3ccccc3F)cc(-c3cncs3)nc21 | 3.7 | > 25 | 3.3 | > 25 | > 200 | 27 | 100 | > 60.6

Row | SMILES | EC50 (Enterovirus A71) [µM] | EC50 (Poliovirus 3) [µM] | EC50 (Coxsackievirus B3) [µM] | EC50 (Poliovirus 1) [µM] | CC50 [1] [µM] | selectivity ratio [2] | CC50 (LLC-MK2) [µM] | selectivity ratio [3]
20 | CC(C)n1ncc2c(C(=O)Nc3ccc(F)cc3)cc(-c3cccs3)nc21 | 0.9 | > 25 | 0.7 | > 25 | > 200 | > 222 | > 200 | > 286
21 | CC(C)n1ncc2c(C(=N)Nc3cccnc3)cc(-c3cccs3)nc21 | > 10 | > 10 | > 10 | > 10 |  |  |  | 
22 | CC(C)n1ncc2c(C(=O)Nc3ccccc3F)cc(-c3cccnc3)nc21 | > 10 | > 25 | 7 | > 25 | 37.5 |  | 50 | 5.4
23 | CC(C)n1ncc2c(C(=O)Nc3ccc(F)c(F)c3)cc(-c3cccs3)nc21 | > 25 | > 10 | 1.3 | > 10 | > 200 |  | > 200 | > 154
24 | CC(C)n1ncc2c(C(=O)Nc3cccc(S(N)(=O)=O)c3)cc(C3CC3)nc21 | > 10 | > 10 | > 10 | > 10 |  |  |  | 
25 | CC(C)n1ncc2c(C(=O)Nc3ccc(F)cc3Br)cc(-c3cccs3)nc21 | > 10 | > 10 | > 10 | > 10 |  |  |  | 
26 | CC(C)n1ccc2c(C(=O)Nc3ccc(F)cc3)cc(-c3cccs3)nc21 | > 25 | > 25 | 3.1 | > 25 | > 200 |  | > 200 | > 64.5
27 | CC(C)n1ncc2c(C(=O)Nc3ccncc3)cc(-c3ccsc3)nc21 | > 10 | > 10 | > 10 | > 10 |  |  |  | 
28 | CC(C)n1nnc2c(C(=O)Nc3ccc(F)cc3)cc(-c3cccs3)nc21 | > 10 | > 10 | > 10 | > 10 |  |  |  | 
29 | CC(C)n1ncc2c(-c3nc4ccc(F)cc4o3)cc(-c3cccs3)nc21 | > 10 | > 10 | > 10 | > 10 |  |  |  | 
30 | CC(C)n1ncc2c(C(=O)Nc3ccc(F)cc3F)cc(-c3cccs3)nc21 | 1.6 | > 25 | 1.4 | > 25 | > 200 | > 125 | > 200 | > 143
31 | CC(C)n1ncc2c(C(=O)Nc3ccccc3F)cc(-c3ccccn3)nc21 | > 10 | > 25 | 6.9 | > 25 | > 200 |  | 100 | > 29
32 | CC(C)n1ncc2c(C(=O)Nc3ccc(F)cc3)cc(-c3ccsc3)nc21 | 1.4 | > 25 | 1.3 | > 25 | 25 | > 143 | > 200 | 19.2
33 | CC(C)n1ncc2c(C(=O)Nc3ccccc3F)cc(-c3ccccc3)nc21 | 5.7 | > 25 | 4.5 | > 25 | 37.5 | > 35.1 | > 200 | 8.3
34 | CC(C)n1ncc2c(C(=O)Nc3cc(F)ccc3F)cc(-c3cccs3)nc21 | 3.5 | > 25 | 2.7 | > 25 | > 200 | 28.6 | 100 | > 74.1
35 | CC(C)n1ncc2c(C(=O)Nc3ccccn3)cc(C3CC3)nc21 | 4.7 | > 25 | 4.7 | > 25 | 25 | 5.3 | 25 | 5.3
36 | CC(C)n1ncc2c(C(=N)Nc3ccc(F)cc3)cc(-c3cccs3)nc21 | > 10 | > 10 | > 10 | > 10 |  |  |  | 
37 | CC(C)n1ncc2c(C(=O)Nc3ccc(C(F)(F)F)cc3)cc(-c3cccs3)nc21 | > 25 | > 25 | > 25 | > 25 |  |  |  | 
38 | CC(C)n1ncc2c(C(=O)Nc3ccccc3F)cc(-c3cnco3)nc21 | > 10 | > 10 | > 10 | > 10 |  |  |  | 
